Broadly, the Vmax is the rate approached at saturating substrate. Usually Ki stands for the equilibrium dissociation constant of an inhibitor or competing ligand from its target. For orientation: Cmax means the maximum level reached in the sampled fluid or tissue.

Here are results for one compound from ChEMBL document CHEMBL3526018, “Metabolites of PPI-2458, a selective, irreversible inhibitor of methionine aminopeptidase-2: structure determination and in vivo activity” (Drug Metab Dispos, 2013).

SMILES strings stand for the structures. Active and inactive are the calls of the source. The rule behind the calls is not given here.

Data set [1] relates to CYP3A4 (Homo sapiens). Kind of data set: Ratio of Vmax to Km for human recombinant CYP3A4 assessed as ((3R,4S,5S,6R)-4-((2R,3R)-3-(((R)-3,3-dimethyloxiran-2-yl)methyl)-2-methyloxiran-2-yl)-5-methoxy-1-oxaspiro[2.5]octan-6-yl ((R)-1-amino-3-methyl-1-oxobutan-2-yl)carbamate) formation. Particulars: recombinant enzyme.
In data set [2] the test system is Liver microsome. Kind of data set: Metabolic stability in dog liver microsomes assessed as retention time of ((3R,4S,5S,6R)-4-((2R,3R)-3-((E)-4-hydroxy-3-methylbut-2-en-1-yl)-2-methyloxiran-2-yl)-5-methoxy-1-oxaspiro[2.5]octan-6-yl((R)-1-amino-3-methyl-1-oxobutan-2-yl)carbamate) at 5 mM by LC/MS analysis. The class given is ADME, Canis lupus familiaris. As to conditions: 5000 µM. (In general: Liver microsomes are a subcellular fraction often used to study metabolism.)

Data set [3] relates to Rattus norvegicus. Description: Inhibition of MetAP2 level in Sprague-Dawley rat thymus assessed as free enzyme level at 0.3 mg/kg, po by ELISA. The class given is functional, organism-based. Also noted: dose 0.3 mg/kg. In outline:
(§1)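 Male Sprague-Dawley rats (200-225 g, n=3 per group) were dosed once IV at 0.3 mg/kg or PO at 0.3 or 3.0 mg/kg, in 11% HPCD in water. Blood, liver, lung, thymus and pooled non-mesenteric lymph nodes were taken at ~24 h and lysed or homogenized with NP-40. Free MetAP2 was measured by ELISA and expressed as % of vehicle.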
In general terms: An ELISA detects its analyte on a solid surface through an enzyme-linked reagent.

In data set [4] the target is T1, Cytochrome P450 3A4 (Homo sapiens, UniProt P08684). Description: Inhibition of CYP3A4 activity in human liver microsomes assessed as dibenzo fluuorescene oxidation up to 40 uM. It is filed as ADME.
For data set [5], the system named is CYP3A5 (Homo sapiens). Kind of data set: Ratio of Vmax to Km for human recombinant CYP3A5 assessed as ((3R,4S,5S,6R)-5-methoxy-4-((2R,3R)-2-methyl-3-(3-methylbut-2-en-1-yl)oxiran-2-yl)-1-oxaspiro[2.5]octan-6-yl ((R)-1-amino-3-hydroxy-3-methyl-1-oxobutan-2-yl)carbamate) formation. As to conditions: recombinant enzyme.
The subject of data set [6] is Rattus norvegicus. Kind of data set: Inhibition of MetAP2 level in Sprague-Dawley rat whole blood assessed as free enzyme level at 0.3 mg/kg, po by ELISA. Also noted: dose 0.3 mg/kg. It is filed as functional, organism-based. In outline: as §1
Data set [7] relates to Liver. Kind of data set: Metabolic stability in mouse liver microsomes assessed as retention time of ((3R,4S,5S,6R)-5-methoxy-4-((2R,3R)-2-methyl-3-(3-methylbut-2-en-1-yl)oxiran-2-yl)-1-oxaspiro[2.5]octan-6-yl ((R)-1-amino-3-hydroxy-3-methyl-1-oxobutan-2-yl)carbamate) at 5 mM by LC/MS analysis. It is filed as ADME. As to conditions: 5000 µM. A digest of the protocol: (§2)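 Liver microsomes (pooled male/female) in 100 mM KPO4 pH 7.4 with PPI-2458 (5 mM stock), pre-incubated 5 min at 37°C, then 10 mM NADPH added; 20 min at 37°C with shaking. Time-zero and no-NADPH controls. Quenched with CH3CN; supernatant dried and redissolved in water. Analysed by LC-MS, ESI+ full scan 300–800 amu, C18 column, 10→50% B gradient.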

Data set [8] relates to CYP3A5 (Homo sapiens). Description: Activity of human recombinant CYP3A5 assessed as ((3R,4S,5S,6R)-5-methoxy-4-((2R,3R)-2-methyl-3-(3-methylbut-2-en-1-yl)oxiran-2-yl)-1-oxaspiro[2.5]octan-6-yl ((R)-1-amino-3-hydroxy-3-methyl-1-oxobutan-2-yl)carbamate) formation per pmol of enzyme.
Data set [9] has as its system Liver microsome. Description: Metabolic stability in human liver microsomes assessed as retention time of ((3R,4S,5S,6R)-5-methoxy-4-((2R,3R)-2-methyl-3-(3-methylbut-2-en-1-yl)oxiran-2-yl)-1-oxaspiro[2.5]octan-6-yl ((R)-1-amino-3-hydroxy-3-methyl-1-oxobutan-2-yl)carbamate) at 5 mM by LC/MS analysis. As to conditions: 5000 µM. The class given is ADME. In outline: as §2

Data set [10] deals with Rattus norvegicus. Kind of data set: Inhibition of MetAP2 level in Sprague-Dawley rat lung assessed as free enzyme level at 0.3 mg/kg, iv by ELISA. The class given is functional, organism-based. Also noted: dose 0.3 mg/kg. A digest of the protocol:
as §1

The target in data set [11] is T1, Cytochrome P450 3A4. Description: Inhibition of CYP3A4 activity in human liver microsomes using testosterone as a substrate by LC/MS analysis. The class given is ADME.
In data set [12] the test system is Rattus norvegicus. Kind of data set: Inhibition of MetAP2 level in Sprague-Dawley rat whole blood assessed as free enzyme level at 3 mg/kg, po by ELISA. It is filed as functional, organism-based. Also noted: dose 3 mg/kg. In outline: as §1
The test system of data set [13] is Liver microsome. Kind of data set: Metabolic stability in rat liver microsomes assessed as retention time of ((3R,4S,5S,6R)-5-methoxy-4-((2R,3R)-2-methyl-3-(3-methylbut-2-en-1-yl)oxiran-2-yl)-1-oxaspiro[2.5]octan-6-yl ((R)-1-amino-3-hydroxy-3-methyl-1-oxobutan-2-yl)carbamate) at 5 mM by LC/MS analysis. Particulars: 5000 µM. It is filed as ADME. In outline:
as §2

For data set [14], the system named is CYP3A5 (Homo sapiens). Kind of data set: Ratio of Vmax to Km for human recombinant CYP3A5 assessed as ((3R,4S,5S,6R)-4-((2R,3R)-3-(((R)-3,3-dimethyloxiran-2-yl)methyl)-2-methyloxiran-2-yl)-5-methoxy-1-oxaspiro[2.5]octan-6-yl ((R)-1-amino-3-methyl-1-oxobutan-2-yl)carbamate) formation. As to conditions: recombinant enzyme.
Data set [15] deals with Liver. Description: Metabolic stability in mouse liver microsomes assessed as retention time of ((3R,4S,5S,6R)-4-((2R,3R)-3-(((R)-3,3-dimethyloxiran-2-yl)methyl)-2-methyloxiran-2-yl)-5-methoxy-1-oxaspiro[2.5]octan-6-yl ((R)-1-amino-3-methyl-1-oxobutan-2-yl)carbamate) at 5 mM by LC/MS analysis. As to conditions: 5000 µM. The class given is ADME. A digest of the protocol: as §2

Data set [16] in a line: Cmax in non-Hodgkin lymphoma patient at 15 mg, po alternate days for 21 days. The class given is ADME, organism-based. Also noted: dose 15 mg, route oral. Particulars: human, in vivo. In outline: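 Oral PPI-2458 given every other day to lymphoma patients. Plasma sampled pre-dose and at 15 min, 30 min, 1, 2, 3, 4, 6, 8, 24 and 48 h after the first dose. Parent and metabolites were measured by LC-MS/MS after protein precipitation, evaporation and reconstitution. CL/F was computed only for parent and summed analytes. For metabolites, t1/2 is an apparent first-phase value.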

T1 sequence (P08684 whole entry): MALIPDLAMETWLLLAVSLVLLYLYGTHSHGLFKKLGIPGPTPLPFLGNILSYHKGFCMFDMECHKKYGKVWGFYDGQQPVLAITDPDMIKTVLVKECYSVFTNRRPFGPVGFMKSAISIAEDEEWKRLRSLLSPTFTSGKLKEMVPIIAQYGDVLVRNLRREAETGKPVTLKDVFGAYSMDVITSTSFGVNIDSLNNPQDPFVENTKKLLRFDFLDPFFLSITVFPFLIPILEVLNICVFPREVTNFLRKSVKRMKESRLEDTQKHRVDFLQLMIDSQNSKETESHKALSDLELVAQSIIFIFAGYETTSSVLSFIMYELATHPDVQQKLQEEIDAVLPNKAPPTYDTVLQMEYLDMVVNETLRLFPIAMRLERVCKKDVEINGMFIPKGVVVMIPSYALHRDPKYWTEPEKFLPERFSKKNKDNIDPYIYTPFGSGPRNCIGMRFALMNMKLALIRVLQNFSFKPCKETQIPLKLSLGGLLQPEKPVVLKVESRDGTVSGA

In the case of `CO[C@@H]1[C@H](OC(=O)N[C@@H](C(N)=O)C(C)C)CC[C@]2(CO2)[C@H]1[C@@]1(C)O[C@@H]1CC=C(C)C` [PPI-2458], the Vmax/Km in data set [1] came out at 0.16 µL/min; in data set [5], 0.09 µL/min; in [14], 0.17 µL/min. Moreover, the Drug metabolism result in [2], in data set [7], in [9], in [13] and in data set [15] was “metabolite_detected” each time. In addition, the inhibition result in data set [3], in data set [6], in data set [10] and in [12] was “Active” each time. The “inhibition (INH)” value in [4] is “Not Active”. In data set [8], the Vmax is recorded as 1.58 pmol/min. Also, affinity in data set [11] was put at a Ki of 287 µM. In addition, in data set [16], the concentration peaked (Cmax) at 55 ng/mL.
